Data reported in ChEMBL document CHEMBL3612038, “N-Alkyl/aryl-4-(3-substituted-3-phenylpropyl)piperazine-1-carbothioamide as dual-action vaginal microbicides with reverse transcriptase inhibition” (Eur J Med Chem, 2015).
Converted amounts (≈) assume the structure as drawn.

Legend:
[1] = test system: Trichomonas vaginalis; experiment: Resistance index, ratio of MIC for MTZ-resistant Trichomonas vaginalis to MIC for MTZ-susceptible Trichomonas vaginalis; type: functional
[2] = test system: Candida albicans; experiment: Antifungal activity against Candida albicans incubated for 48 hrs by broth micro-dilution method; type: functional
How it was run: (§1)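 Broth microdilution per NCCLS guidelines in RPMI 1640 buffered with MOPS; starting inoculum 1–5 × 10^3 CFU/mL; plates incubated at 35 °C, MIC read after 48 h.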

[3] = Effect on Lactobacillus jensenii ATCC 25258 62G assessed as effect on microbial proliferation at 200 ug/ml incubated for 24 hrs
How it was run: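 L. jensenii ATCC 25258 (strain 62G) in 6% Rogosa SL broth with 0.132% acetic acid; serial compound dilutions or vehicle in triplicate, ~1000 CFU per well, 24 h at 37 °C, humidified 5% CO2; growth read as OD610, expressed relative to control = 100.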

[4] = test system: Trichomonas vaginalis; experiment: Anti-trichomonas activity against MTZ-susceptible Trichomonas vaginalis incubated for 3 to 48 hrs by trypan blue exclusion assay; type: functional
How it was run: (§2)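 Trichomonas vaginalis trophozoites (5 × 10^4/L as printed) in TYM medium; DMSO stocks (100.0 mg/mL) serially diluted in TYM to 0.1 mg/mL, DMSO/TYM vehicle controls. Anaerobic incubation at 37 °C; viability checked 3–48 h by microscopy (200×) with trypan blue exclusion. MIC = lowest concentration killing all cells within 48 h.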

[5] = target: Human immunodeficiency virus type 1 reverse transcriptase (Human immunodeficiency virus 1) (UniProt Q72547); experiment: Inhibition of HIV1 reverse transcriptase at 100 ug/ml incubated for 1 hr by ELISA method
How it was run: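 Non-radioactive colorimetric ELISA: template/primer with dNTPs plus HIV-1 RT in lysis buffer ± compound (100 µg/mL), 1 h at 37 °C; RT-free buffer as negative control, nevirapine as positive control. Product captured on streptavidin plate 1 h at 37 °C, detected with anti-DIG-POD and ABTS, OD 405 nm.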

[6] = Spermicidal activity in liquefied human semen assessed as reduction in motile spermatozoa incubated at 37 degC for 30 mins; type: functional, Sperm; conditions: for minimal effective concentration: Homo sapiens, Sperm, Semen, 0.5 h, read-out: MEC
How it was run: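 Compounds dissolved in minimal DMSO, diluted with 0.85% saline to 1.0% test solution; liquefied human semen mixed 1:5 with test solution, vortexed 10 s; motile sperm scored by phase-contrast microscopy over 60 s in five fields. MEC = lowest concentration immobilizing 100% of sperm, still immotile after dilution with nutrient medium.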

[7] = test system: Candida parapsilosis; experiment: Antifungal activity against Candida parapsilosis ATCC 22019 incubated for 48 hrs by broth micro-dilution method; type: functional; conditions: Lodderomyces parapsilosis, ATCC 22019, 48 h; how it was run: as §1
[8] = test system: Aspergillus fumigatus; experiment: Antifungal activity against Aspergillus fumigatus incubated for 48 hrs by broth micro-dilution method; type: functional; how it was run: as §1
[9] = test system: Trichomonas vaginalis; experiment: Anti-trichomonas activity against MTZ-resistant Trichomonas vaginalis incubated for 3 to 48 hrs by trypan blue exclusion assay; type: functional; how it was run: as §2
[10] = test system: Trichophyton mentagrophytes; experiment: Antifungal activity against Trichophyton mentagrophytes incubated for 48 hrs by broth micro-dilution method; type: functional; how it was run: as §1
[11] = test system: Sporothrix schenckii; experiment: Antifungal activity against Sporothrix schenckii incubated for 48 hrs by broth micro-dilution method; type: functional; how it was run: as §1
[12] = test system: Cryptococcus neoformans; experiment: Antifungal activity against Cryptococcus neoformans incubated for 48 hrs by broth micro-dilution method; type: functional; how it was run: as §1
[13] = test system: HeLa; experiment: Cytotoxicity against human HeLa cells assessed as reduction in cell viability at 200 ug/ml incubated for 24 hrs by MTT assay; type: cell-based
How it was run: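 HeLa cells seeded at 5 × 10^4 per well, exposed 24 h to compound dilutions in culture medium or vehicle control; MTT (5 mg/mL in pH 7.4 buffer) added, formazan dissolved in DMSO, absorbance read at 540 nm.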

Row | SMILES | Ratio [1] | MIC [2] | Activity [3] | MIC [4] | inhibition [5] | MEC [6] | minimal effective concentration [6] | MIC [7] | MIC [8] | MIC [9] | MIC [10] | MIC [11] | MIC [12] | Activity [13]
1 | O=C(CCN1CCN(C(=S)Nc2ccccc2)CC1)c1ccccc1 | 2 | > 81.2 µM | Non-toxic | 88.5 µM (≈ 31.3 µg/mL) | 49.2% | 0.1% | 2830 µM | > 81.2 µM | > 81.2 µM | 354 µM (≈ 125 µg/mL) | 17.6 µM (≈ 6.22 µg/mL) | > 81.2 µM | 17.6 µM (≈ 6.22 µg/mL) | Non-toxic
2 | FC(F)(F)c1ccc(OC(CCN2CCN(C(=S)NCc3ccccc3)CC2)c2ccccc2)cc1 (stereo not given) | 2 | > 81.2 µM | Non-toxic | 60.9 µM (≈ 31.3 µg/mL) | 51% | >1% | > 19500 µM | > 81.2 µM | > 81.2 µM | 243 µM (≈ 125 µg/mL) | 6.07 µM (≈ 3.12 µg/mL) | > 81.2 µM | 12.1 µM (≈ 6.21 µg/mL) | Non-toxic
3 | FC(F)(F)c1ccc(OC(CCN2CCN(C(=S)NCCc3ccccc3)CC2)c2ccccc2)cc1 (stereo not given) | 2 | > 81.2 µM | Non-toxic | 47.3 µM (≈ 25 µg/mL) | 38.4% | >1% | > 19000 µM | > 81.2 µM | > 81.2 µM | 118 µM (≈ 62.5 µg/mL) | > 81.2 µM | > 81.2 µM | > 81.2 µM | Non-toxic
4 | O=C(CCN1CCN(C(=S)NC2CCCCC2)CC1)c1ccccc1 | 2 | 34.7 µM (≈ 12.5 µg/mL) | Non-toxic | 43.3 µM (≈ 15.6 µg/mL) | 47.7% | 0.05% | 1390 µM | > 81.2 µM | > 81.2 µM | 175 µM (≈ 62.8 µg/mL) | 4.33 µM (≈ 1.56 µg/mL) | > 81.2 µM | 8.6 µM (≈ 3.09 µg/mL) | Non-toxic
5 | OC(CCN1CCN(C(=S)NCc2ccccc2)CC1)c1ccccc1 (stereo not given) | 2 | > 81.2 µM | Non-toxic | 169 µM (≈ 62.6 µg/mL) | 47.2% | 0.05% | 1350 µM | > 81.2 µM | > 81.2 µM | 339 µM (≈ 125 µg/mL) | > 81.2 µM | > 81.2 µM | > 81.2 µM | Non-toxic
6 | FC(F)(F)c1ccc(OC(CCN2CCN(C(=S)Nc3ccccc3)CC2)c2ccccc2)cc1 (stereo not given) | 2 | > 81.2 µM | Non-toxic | 50.1 µM (≈ 25 µg/mL) | 21.1% | 0.05% | 1000 µM | > 81.2 µM | > 81.2 µM | – | > 81.2 µM | > 81.2 µM | > 81.2 µM | Non-toxic
7 | OC(CCN1CCN(C(=S)NC2CCCCC2)CC1)c1ccccc1 (stereo not given) | 2 | > 81.2 µM | Non-toxic | 173 µM (≈ 62.6 µg/mL) | 24.3% | 1% | 27700 µM | > 81.2 µM | > 81.2 µM | 174 µM (≈ 62.8 µg/mL) | > 81.2 µM | > 81.2 µM | > 81.2 µM | Non-toxic
8 | Cc1ncc([N+](=O)[O-])n1CCO [METRONIDAZOLE] | 15 | – | – | 19.7 µM (≈ 3.37 µg/mL) | – | – | – | – | – | 293 µM (≈ 50.1 µg/mL) | – | – | – | –
9 | O=C(CCN1CCN(C(=S)NCCc2ccccc2)CC1)c1ccccc1 | 2 | > 81.2 µM | Non-toxic | 40.8 µM (≈ 15.6 µg/mL) | 50.2% | 0.01% | 260 µM | > 81.2 µM | > 81.2 µM | 164 µM (≈ 62.6 µg/mL) | > 81.2 µM | > 81.2 µM | > 81.2 µM | Non-toxic
10 | FC(F)(F)c1ccc(OC(CCN2CCN(C(=S)NC3CCCCC3)CC2)c2ccccc2)cc1 (stereo not given) | 2 | > 81.2 µM | Non-toxic | 64.3 µM (≈ 32.5 µg/mL) | 24.3% | >1% | > 19800 µM | > 81.2 µM | > 81.2 µM | 495 µM (≈ 250 µg/mL) | > 81.2 µM | > 81.2 µM | > 81.2 µM | Non-toxic
11 | O=C(CCN1CCN(C(=S)NCc2ccccc2)CC1)c1ccccc1 | 2 | 67.9 µM (≈ 25 µg/mL) | Non-toxic | 85.1 µM (≈ 31.3 µg/mL) | 58.3% | 0.1% | 2720 µM | > 81.2 µM | > 81.2 µM | 341 µM (≈ 125 µg/mL) | 4.22 µM (≈ 1.55 µg/mL) | > 81.2 µM | 8.47 µM (≈ 3.11 µg/mL) | Non-toxic
12 | OC(CCN1CCN(C(=S)Nc2ccccc2)CC1)c1ccccc1 (stereo not given) | 2 | > 81.2 µM | Non-toxic | – | – | 0.1% | 2820 µM | > 81.2 µM | > 81.2 µM | 352 µM (≈ 125 µg/mL) | > 81.2 µM | > 81.2 µM | > 81.2 µM | Non-toxic
13 | OC(Cn1cncn1)(Cn1cncn1)c1ccc(F)cc1F [FLUCONAZOLE] | – | 3.26 µM (≈ 0.998 µg/mL) | – | – | – | – | – | 6.53 µM (≈ 2 µg/mL) | > 81.2 µM | – | > 81.2 µM | 6.53 µM (≈ 2 µg/mL) | 6.53 µM (≈ 2 µg/mL) | –
